An excerpt weighted towards active compounds, which were near 1.9% of everything screened.
CHRM4 PAM: human M4 muscarinic receptor positive allosteric modulators, primary screen, CHO-K1 cells, Fluo-8 calcium fluorescence; activation, % at 3 µM; AID 624126, 2012; Muscarinic acetylcholine receptor M4 (Homo sapiens), P08173; CHO-K1 hM4/Gqi5, ACh EC20; 0% = ACh EC20, 100% = maximal ACh; hit rate 0.4% among 360,000;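 active = activation above its plate's cutoff, the mean activation of sample wells plus 3 SD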
Target sequence (P08173 whole entry, looked up): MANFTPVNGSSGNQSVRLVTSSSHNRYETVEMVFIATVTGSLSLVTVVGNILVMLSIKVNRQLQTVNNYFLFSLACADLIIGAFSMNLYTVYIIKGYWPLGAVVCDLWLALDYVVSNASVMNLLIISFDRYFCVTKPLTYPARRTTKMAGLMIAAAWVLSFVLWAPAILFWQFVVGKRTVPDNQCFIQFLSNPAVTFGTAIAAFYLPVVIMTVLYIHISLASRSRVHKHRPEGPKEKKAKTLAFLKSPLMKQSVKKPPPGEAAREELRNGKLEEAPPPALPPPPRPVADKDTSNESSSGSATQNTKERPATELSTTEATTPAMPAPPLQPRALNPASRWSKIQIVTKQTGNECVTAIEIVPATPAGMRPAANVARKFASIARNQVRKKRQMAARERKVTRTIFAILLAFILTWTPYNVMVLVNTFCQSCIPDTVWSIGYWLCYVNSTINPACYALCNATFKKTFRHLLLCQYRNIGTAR
CHRM5 PAM: human M5 muscarinic receptor positive allosteric modulators, primary screen, CHO-K1 cells, Fluo-8 calcium fluorescence; CHO-K1 hM5, ACh EC20 PAM; 0% = ACh EC20, 100% = ACh EC100; activation, % at 3 µM; hit rate 0.3% among 360,000; AID 624038, 2012;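 active = activation above the run cutoff, the mean activation of all test compounds plus 3 SD, cut at about 18% in these data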
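System – CHO-K1 hM5 cells · Compound – 3 µM, single dose · Incubation – compound preincubation 140 s before EC20 acetylcholine addition · Technique – Fluo-8 calcium fluorescence · Measure – Max/basal fluorescence ratio as % of EC20–EC100 ACh window · Benchmarks – low control EC20 acetylcholine (0%), high control EC100 acetylcholine (100%) · Replication – singlicate, one well per test compound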
CHRM4 antagonist: human M4 muscarinic receptor antagonists, primary screen, CHO cells, Fluo-8 calcium fluorescence. inhibition, % at 3 µM. CHO-hM4 cells, ACh EC80. hit rate 0.73% among 360,000. Muscarinic acetylcholine receptor M4 (Homo sapiens), P08173;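 active = inhibition above its plate's cutoff, the mean inhibition of sample wells plus 3 SD, cut at about 27% in these data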;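 also: 0% = acetylcholine EC80 with DMSO and 100% = DMSO without agonist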
CHRM5 antagonist: human M5 muscarinic receptor antagonists, primary screen, CHO cells, Fluo-8 calcium fluorescence; CHO-hM5 cells, ACh EC80; inhibition, % at 3 µM; hit rate 0.59% among 360,000; AID 624040, 2012;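 active = inhibition above a per-plate cutoff, the mean of that plate's test compounds plus 3 SD, cut at about 27% in these data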;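 also: 0% = acetylcholine EC80 with DMSO and 100% = DMSO without agonist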
M5 ag: human M5 muscarinic receptor agonists, primary screen, CHO-K1 cells, Fluo-8 calcium fluorescence; activation, % at 3 µM; hit rate 0.19% among 360,000; Muscarinic acetylcholine receptor M5 (Homo sapiens), P08912; CHO-K1 hM5 cells; 0% DMSO wells, 100% maximal acetylcholine response; AID 624037, 2012;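 active = activation above the run's mean over test compounds plus 3 SD, cut at about 23% in these data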;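 also: signal is peak over basal fluorescence ratio across the kinetic read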
M4 ag: human M4 muscarinic receptor agonists, primary screen, CHO-K1 cells, Fluo-8 calcium fluorescence; Muscarinic acetylcholine receptor M4 (Homo sapiens), P08173; activation, % at 3 µM; hit rate 0.14% among 360,000; CHO-K1 hM4/Gqi5; vehicle 0%, full acetylcholine response 100%;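 active = activation above the run mean over all test wells plus 3 SD, cut at about 32% in these data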;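 also: peak over basal fluorescence ratio per well then scaled between controls; 0% = DMSO wells and 100% = acetylcholine at EC100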
Starred values were filed as active, the others as inactive.

SMILES	CHRM4 PAM	CHRM5 PAM	CHRM4 antagonist	CHRM5 antagonist	M5 ag	M4 ag
O=c1c2ccccc2nc2n1CCCCC2	-11	-8	14	10	-12	0
C(C#CCCCCCCCCC[n+]1ccccc1)#CCCCCCCCCC[n+]1ccccc1	-10	-38	92*	99*	-12	0
CC1=[N+](C)N(c2ccccc2)C(=O)C1N=C/C=C/c1ccccc1 (stereo unspecified)	-15	-31	58*	25	-19	2
COc1ccc(-c2nn(-c3ccccc3)cc2C(=O)O)cc1	4	0	-3	0	3	1
CCCCCCCCC(=O)N1C(C)CCC1C (stereo unspecified)	5	-2	-2	-1	0	0
Cc1cc(-n2[nH]c(C)c(C)c2=O)nc(-c2ccccc2O)n1	9	37*	2	42*	0	9
CCOC(=O)C1=C(C)OC(N)=C(C#N)C1c1cc(F)ccc1F (stereo unspecified)	-2	-7	30*	8	-3	1
CN(C(=O)CCNC(=O)Cn1cnc2ccccc2c1=O)c1ccc(Br)cc1	-4	0	9	6	0	1
COc1ccc(NC(=O)Nc2cc(C)cc(C)c2)cn1	-2	-10	4	16	0	5
CCOC(=O)C1CN(S(=O)(=O)c2ccc(C)cc2)C1	2	20*	-9	-4	-7	1
Cc1ccc(C(=O)N2CCCC(N(C)Cc3ccccc3)C2)s1 (stereo unspecified)	-4	-3	-5	0	-6	0
CC(C)(C)C(=O)COC(=O)C1=NN(c2ccccc2)C(=O)CC1	3	-3	-1	3	-3	0
COc1cccc(OC)c1OCCCCCCN1CCN(C)CC1	2	1	-7	2	-6	1
Cc1ccc2cc(CN(CCN(C)C)C(=S)Nc3ccccc3)c(=O)[nH]c2c1C	6	-24	-11	37*	43*	2
CC(OC(=O)Cc1n[nH]c(=O)c2ccccc12)C(=O)Nc1ccc(Cl)cn1 (stereo unspecified)	2	19*	-6	-21	0	4
O=C(NN1CCOCC1)c1ccc(Cl)cc1[N+](=O)[O-]	3	1	-8	-9	-3	1
CCN(CC)CCC(=O)N1c2ccccc2Sc2ccc(NC(=O)OC)cc21	-5	-20	-1	-8	-26	1
COC(=O)c1ccc(/C(O)=C(\C#N)c2nc3ccccc3s2)cc1	-3	0	0	0	9	9
CC(=O)c1cccc(NC(=O)C(C)OC(=O)CCCN=C2NS(=O)(=O)c3ccccc32)c1 (stereo unspecified)	-1	3	8	-1	1	0
Cc1cc(Nc2cccc(Cl)c2Cl)n2ncnc2n1	8	7	-4	12	-3	1
Cn1c(=O)[nH]c(=O)c2c1nc(N1CCCCC1)n2CCSc1nc2ccccc2o1	-13	-11	81*	10	-1	0
Cc1cccc(-c2nnc3n2N=C(c2ccccc2)CS3)c1	5	-7	0	8	-5	3
NC(=O)c1ccc(N2CCN(S(=O)(=O)c3ccccc3)CC2)c([N+](=O)[O-])c1	-18	-26	19	29*	11	16
COc1ccc(OCc2nn3c(-c4ccco4)nnc3s2)cc1	-1	-6	-10	-2	3	4
CCN(c1ccccc1)S(=O)(=O)c1ccc(C(=O)NC2CCN(Cc3ccccc3)CC2)cc1	-12	-43	46*	22	0	25
SMILES	CHRM4 PAM	CHRM5 PAM	CHRM4 antagonist	CHRM5 antagonist	M5 ag	M4 ag
COc1ccc(C(C[N+](=O)[O-])c2c(C)[nH]c3ccccc23)cc1OC (stereo unspecified)	5	19*	0	0	-2	4
CCC1=C(OC(=O)N(CC)CC)N2C(=O)OC(=NCCOC)[C@]2(Cc2ccccc2)[C@H]2C1=CC[C@H]1C(=O)NC(=O)[C@H]12	9	26*	-2	-90	7	1
Cc1cccc(C)c1NC(=O)Nc1nnc([C@@H]2C[C@H](O)[C@@H](CO)O2)s1	-4	-2	0	4	2	0
CCOC(=O)c1oc2ccc(CNC3CCCCC3)c(Cl)c2c1C	-17	-8	55*	-6	-4	8
O=C(Nc1ccc(Cl)c([N+](=O)[O-])c1)C(Sc1ccccc1)c1ccccc1 (stereo unspecified)	-28	-19	26	30*	0	7
CCc1c(C)nc(SCC(=O)c2cccs2)c(C#N)c1C	80*	-5	39*	1	1	6
COC(=O)C1=C(C)NC2=C(C(=O)CCC2)C1c1ccc(-c2ccsc2C(=O)OC)o1 (stereo unspecified)	-29	-12	4	12	9	37*
COc1nc(-c2ccc(C)cc2)ccc1-c1noc(-c2ccco2)n1	15	28*	6	-6	-1	1
NS(=O)(=O)c1cccc(NC(=O)c2cccs2)c1	2	5	-9	-4	-3	0
COC(=O)c1cc(S(=O)(=O)Nc2ccc(C)cn2)c[nH]1	-4	-5	4	27*	-1	0
